# Screening data: PubChem BioAssay, Broad Institute
# FN deposition inh: fibronectin deposition inhibition; 350,000 compounds, 0.086% hits; AH1F fibroblasts, Alexa488-fibronectin deposition fluorescence, overnight; inhibition, % at 12.6 µM;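 active = mean inhibition across replicates of 30% or more, regardless of how many single replicates reach that level; inconclusive = mean under 30% yet at least half of replicates reach 30%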
#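 Measured by – fluorescence 485/525 nm · System – AH1F fibroblast monolayer, labelled fibronectin deposition · Amount – 10000 cells per well · Buffer or medium – serum-reduced DMEM (2% serum) · Doses – single dose, pinned · Also added – fluorescent fibronectin at 24 nM final · Schedule – 1 h cell attachment, overnight exposure to compound and label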
# DENV2 CPE: protects cells from dengue virus 2 cytopathic effect. 350,000 compounds, 1.7% hits. DENV2-infected cells, cytopathic effect rescue, plate reader. CPE inhibition, % at 9.99 µM; in the data active = CPE inhibition above about 20%, passing the limit was not always enough; inconclusive = no clear call, values can overlap the other calls; tested in BHK-21 cells
# Xi reactivation: reactivates the inactive X chromosome in mouse fibroblasts. 360,000 compounds, 0.055% hits. AID 743238. XiGFP mouse fibroblasts, % GFP-positive cells imaging, 3 d; cells co-treated with 5-aza-dC sensitizer; scaled so ellipticine positive control = 100%. activation, % at 7.58 µM;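 active = mean normalized replicate activation at least 10% and every replicate at or above 10%; inconclusive = only one of the two criteria met; inactive = mean below 10% and not all replicates reach 10%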
#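 Material: XiGFP fibroblasts, SV40-immortalized; Buffer or medium: DMEM containing 5-aza-dC; Compound dosing: single point; Times: 3 days compound exposure.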
# CaV13 FRET inh: Primary screen for inhibitors of IQ motif and Ca2+-dependent inactivation inhibitor domain binding in CACNA1D, Förster resonance energy transfer in living cells, …. HEK cells, CFP/YFP FRET ICDI-IQ, plate reader, 10 min; percent FRET-ratio fall versus neutral wells. inhibition, % at 12.3 µM. 340,000 compounds, 0.098% hits. AID 743397;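 active = mean replicate inhibition of at least 30% and at least 1% of replicates passing that level; inconclusive = only one of the two criteria is met; inactive = neither criterion is met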
# CASP6 VEID inh: caspase-6 (human) enzyme inhibition; 350,000 compounds, 0.53% hits; P55212; inhibition, % at 12.5 µM; purified caspase-6, Z-VEID-R110 cleavage fluorescence;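 active = mean inhibition across replicates at least about 35%, with every replicate also reaching that limit, limit read from the data; inconclusive = only one of the two criteria met; inactive = neither criterion met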
# Target sequence (P55212 24-179 limits assumed): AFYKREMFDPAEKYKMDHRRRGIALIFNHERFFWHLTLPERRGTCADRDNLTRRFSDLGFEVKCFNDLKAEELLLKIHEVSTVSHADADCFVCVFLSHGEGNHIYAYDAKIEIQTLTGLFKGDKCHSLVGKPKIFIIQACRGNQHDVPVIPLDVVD
# Target sequence (P55212 194-293 limits assumed): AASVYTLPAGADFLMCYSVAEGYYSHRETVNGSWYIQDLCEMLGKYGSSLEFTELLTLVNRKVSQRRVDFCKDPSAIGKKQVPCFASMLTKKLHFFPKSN
# A number is an active result; 0 = inactive; ? = inconclusive; - = not tested or not shown; + = active, no number; ! = a repeat was not active. Rows were chosen to be rich in hits. Some 2% of all compounds tested hit in one or more screens of this group.
SMILES,FN deposition inh,DENV2 CPE,Xi reactivation,CaV13 FRET inh,CASP6 VEID inh
O=C(NN=C1CCCC1)c1n[nH]c2c1CCCC2,0,0,0,0,0
COc1ccc2c3c([nH]c2c1)[C@H](CO)N(C(=O)CC1CC1)CC31CN(Cc2ccncc2)C1,-,0,0,-,0
COc1ccc(NC(=O)Nc2ccc3c(c2)C(=O)N([C@@H](C)CO)C[C@@H](C)[C@@H](CN(C)C(=O)Nc2ccc(C(F)(F)F)cc2)O3)cc1,-,?,0,-,0
Cc1csc(/C(=N/OC(=O)c2ccco2)C(N)=O)n1,0,35.0,0,0,0
CN1C(=O)c2cc(NC(=O)c3ccc4c(c3)OCO4)ccc2OC[C@H]2O[C@@H](CC(=O)O)CC[C@@H]21,0,40,0,-,0
O=C(C[C@H]1CC[C@@H](NC(=O)Nc2ccc(C(F)(F)F)cc2)[C@H](CO)O1)NCc1ccccn1,-,0,0,-,0
C[C@@H]1CN([C@H](C)CO)C(=O)c2cccc(NC(=O)c3ccc(-c4nccs4)cc3)c2O[C@H]1CN(C)S(C)(=O)=O,-,0,0,-,0
CNC(=O)c1[nH]cnc1C(=O)Nc1ccc(Cl)cc1,0,41,0,0,0
O=C(Nc1ccccc1F)N1CC(=O)N2[C@@H](CO)[C@@H](c3ccc(-c4ccc(F)cc4)cc3)[C@@H]2C1,-,-,0,-,-
COc1cc2c(cc1OC)C(C)N(C(=O)Cn1ncc3c1-c1cc(C)ccc1OC3)CC2 (stereo not drawn),0,70,0,0,0
CC1CN(C(=O)CCC(=O)NCCc2ccccc2)c2ccccc2O1 (stereo not drawn),0,0,0,0,0
COc1ccc(NC(=O)Nc2ccc3c(c2)C(=O)N([C@H](C)CO)C[C@H](C)[C@@H](CN(C)S(C)(=O)=O)O3)cc1,0,26!,0,0,0
COC(CNC(=O)c1cccnc1)OC,0,0,0,0,0
C[C@@H]1CCCCO[C@@H](CN(C)C(=O)Nc2ccccc2)[C@H](C)CN([C@@H](C)CO)C(=O)c2cc(NS(=O)(=O)c3ccc(Cl)cc3)ccc2O1,0,0,0,-,0
CCCC#Cc1ccc([C@H]2[C@H]3CN(CC4CC4)CCCCN3[C@H]2CO)cc1,-,0,0,-,0
Cc1ccccc1N(C)S(=O)(=O)c1nnc(NC(=O)c2ccco2)s1,0,0,0,0,69
CC(C)CNC(=O)C1(C)CCCN1C(=O)Cc1cccc2ccccc12 (stereo not drawn),0,?,0,0,54
O=C(N/N=C/c1ccc[nH]1)c1ccccc1O,0,0,0,0,60
CCCN(C)C[C@@H]1Oc2cc(C#CCC(C)C)ccc2S(=O)(=O)N([C@H](C)CO)C[C@@H]1C,0,34.3,0,-,0
NS(=O)(=O)c1ccc(NC2=CC(=O)C(=O)c3ccccc32)cc1,0,0,0,0,68
NC(=O)[C@@H]1CC2(CC(c3cccc(NC(=O)COc4ccc(Cl)cc4)c3)=NO2)CN1C(=O)c1ccccc1 (stereo partly drawn),0,66,0,0,0
Cc1ccccc1N(C(=O)c1ccco1)C(C(=O)NC1CCCC1)c1cccnc1 (stereo not drawn),0,0,0,0,0
Cc1ccc(S(=O)(=O)Nc2ccc3c(c2)C(=O)N([C@H](C)CO)C[C@H](C)[C@@H](CN(C)C(=O)Nc2ccc(C(F)(F)F)cc2)OCCCC[C@@H](C)O3)cc1,0,0,0,-,0
COc1cccc(C#Cc2ccc3c(c2)[C@@H]2[C@@H](CCN2C(=O)c2ccc(F)cc2)[C@@H](CO)N3)c1,0,26.0,0,-,-
O=C(CCN1CCCCC1)NCC[C@H]1CC[C@H](NC(=O)C2CCC2)[C@@H](CO)O1,-,23,0,-,0
SMILES,FN deposition inh,DENV2 CPE,Xi reactivation,CaV13 FRET inh,CASP6 VEID inh
CC(C)NC(=O)N1[C@@H](CO)[C@@H]2c3ccccc3N(C(=O)Nc3ccc(Cl)cc3)C[C@@H]21,-,0,0,-,0
COc1ccc(S(=O)(=O)N2CCOC23CCN(S(=O)(=O)c2ccc(C)cc2)CC3)cc1,0,0,0,0,52
COc1cccc(-c2ccc([C@@H]3[C@H](CO)N4CCCCN(C(=O)c5ccc(F)cc5)C[C@@H]34)cc2)c1,-,41.1,0,-,0
Clc1cccc(CN2CCN(Cc3nc(CCc4ccccc4)no3)CC2)c1,0,0,0,+,0
OC(CSc1nnnn1-c1ccccc1)Cn1c2ccccc2c2ccccc21 (stereo not drawn),0,21,0,0,0
Cc1ccccc1-c1cnc2c(c1)C(=O)N([C@@H](C)CO)C[C@H](C)[C@H](CN(C)C(=O)c1ccc(F)cc1)O2,0,?,0,-,0
C/C=C/[C@@H](CC(=O)N1Cc2ccccc2C[C@H]1CO)[Si](C)(C)c1ccc(OC)cc1,-,39,-,-,0
C[C@@H]1CN([C@H](C)CO)C(=O)Cc2cc(NC(=O)Nc3ccccc3)ccc2O[C@@H]1CN(C)S(=O)(=O)c1ccc(Cl)cc1,-,-,0,-,-
C[C@@H]1CN([C@H](C)CO)C(=O)c2cc(-c3cccnc3)cnc2O[C@@H]1CN(C)C(=O)Cc1cccnc1,0,0,0,-,0
COc1ccccc1C(=O)N1[C@@H](C(C)C)COc2cc(Br)ccc2S1(=O)=O,0,78,0,0,0
COCC(=O)N1CC2(C1)[C@H](c1ccc(-c3cccc(C)c3)cc1)[C@@H](CO)N2C(=O)C1CC1,-,0,0,-,0
O=S(=O)(c1ccc2c(c1)OCCO2)N1CCCN(S(=O)(=O)c2c(F)cccc2F)CC1,0,90,0,0,0
C[C@H]1CCCCO[C@H](CN(C)C(=O)NC2CCCCC2)[C@@H](C)CN([C@@H](C)CO)C(=O)c2cc(NC(=O)Cc3ccccc3)ccc2O1,-,0,0,-,0
CN1C2CCC1/C(=C\c1ccc(F)cc1)C(=O)/C2=C/c1ccc(F)cc1,0,-,0,0,-
CC(C)(C)OC(=O)NCCCCCNC(=O)c1nc[nH]c1C(=O)N1CCc2ccccc2C1,0,0,0,0,0
CN1C(=O)c2cc(NC(=O)c3ccc(F)cc3)ccc2OC[C@@H]2O[C@@H](CC(=O)O)CC[C@@H]21,0,0,0,-,0
CNC[C@H]1Oc2ncc(-c3cncnc3)cc2C(=O)N([C@@H](C)CO)C[C@H]1C,0,0,0,-,0
O=[N+]([O-])c1ccc(CNc2ccc(Cl)cc2)s1,0,0,0,0,0
COC(=O)CN(c1cc(Cl)ccc1OC)S(=O)(=O)c1ccc(OC)c(OC)c1,0,61,0,0,0
Cc1noc(C)c1NC(=O)N(C)C[C@@H]1Oc2ccc(NS(=O)(=O)c3c(C)noc3C)cc2C(=O)N([C@@H](C)CO)C[C@@H]1C,-,-,0,-,-
COc1cccc(-c2ccc([C@@H]3[C@H]4CN(C(=O)CN5CCOCC5)CC(=O)N4[C@H]3CO)cc2)c1,-,0,0,-,0
O=C(Cc1ccncc1)NCC[C@@H]1CC[C@@H](NC(=O)Nc2cccc(F)c2)[C@@H](CO)O1,0,23,0,-,0
CCCC#Cc1ccc([C@H]2[C@H](CO)N3CCCCN(CC4CCOCC4)C[C@@H]23)cc1,-,56,0,-,0
COc1ccc(OCC(=O)N2CCc3ccccc3C2)cc1,0,0,0,0,0
O=C(NC1CCCCC1)[C@@H]1[C@@H](CO)[C@@H]2Cn3c(ccc(-c4ccccc4)c3=O)[C@H]1N2,0,-,0,-,-
CC(C)(C)OC(=O)N1CCC(NC(=O)c2nc[nH]c2C(=O)NCc2ccccc2)CC1,0,34.3,0,0,0
